Drawing on ChEMBL document CHEMBL4371031, “In Vitro Antiviral Activity of New Oxazoline Derivatives as Potent Poliovirus Inhibitors” (J Med Chem, 2019), this text covers EC50 for 12 compounds.

One may read the pEC50 as −log10 of the EC50, conventionally taken in molar units.

Common to all, as to type: functional, organism-based
Common to all, as to conditions: Enterovirus C

In one experiment the test system is Poliovirus 1. Description: Antiviral activity against Poliovirus Sabin 1 infected in human HeLa cells assessed as reduction in virus-induced cytopathic effect after 72 hrs by crystal violet staining-based assay. Summed up: (§1)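 HeLa cells grown in MEM-10% FBS, seeded at 2x10^5 cells/mL in MEM-2% FBS and preincubated 24 h at 37°C, 5% CO2. Compound and virus were cross-titrated […] compound in 0.5 log10 steps (7-point curves), with duplicate wells and three replicate tests per virus. After 72 h at 37°C, cells were crystal violet stained and read at 590 nm. EC50 came from a four-parameter fit; if all virus dilutions gave >80% monolayer destruction, the value was […].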
For orientation: Cytopathic effects are the visible damage that an infection or toxin causes in cultured cells.

For another experiment, the system named is Poliovirus 2. Description: Antiviral activity against Poliovirus Sabin 2 infected in human HeLa cells assessed as reduction in virus-induced cytopathic effect after 72 hrs by crystal violet staining-based assay. The procedure, abridged: as §1
A further experiment deals with Poliovirus 3. Description: Antiviral activity against Poliovirus Sabin 3 infected in human HeLa cells assessed as reduction in virus-induced cytopathic effect after 72 hrs by crystal violet staining-based assay. Summed up: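 HeLa cells grown in MEM-10% FBS, seeded at 2x10^5 cells/mL in MEM-2% FBS and held 24 h at 37°C, 5% CO2. Compound and virus were cross-titrated together on the cells starting at 10 µM compound, in 0.5 log10 steps, duplicate wells, three replicate tests per virus. Incubated 72 h at 37°C, stained with crystal violet, A590 read. EC50 from four-parameter fit.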

pEC50: −log10 of the molar value. Some results are limits rather than exact numbers.

For `N#Cc1ccc(NC(=O)c2cc3n(n2)C(C(F)(F)F)CC(c2cccs2)N3)cc1` (stereo unspecified), the pEC50 with Poliovirus 1 is 8.00; in the experiment on Poliovirus 2 it was 7.59; in the experiment with Poliovirus 3, 6.66.

Regarding `CCOC(=O)c1ccc(OCCC2CCN(c3ccc(C)nn3)CC2)cc1` [PIRODAVIR], the pEC50 was 8.35 in the experiment on Poliovirus 1, 8.30 with Poliovirus 2 and 8.10 in the experiment with Poliovirus 3.

Regarding `Cc1ccc(C(=O)CCCC#Cc2ccc(C3=NCCO3)cc2)s1`, the pEC50 in the experiment with Poliovirus 1 is below 5.00; with Poliovirus 2 it was 5.04; in the experiment on Poliovirus 3, 5.04.

`Cc1ccc(C(=O)CCCCS(=O)(=O)c2ccc(C3=NCCO3)cc2)s1`: the pEC50 with Poliovirus 1, in the experiment with Poliovirus 2 and with Poliovirus 3 was below 5.00 in each case.

In the case of `Cc1ccc(C(=O)c2cccc(COc3ccc(C4=NCCO4)cc3)c2)s1`, the pEC50 with Poliovirus 1, in the experiment on Poliovirus 2 and with Poliovirus 3 was below 5.00 throughout.

Take `Cc1ccc(C(=O)CCCCCc2ccc(C3=NCCO3)cc2)s1`: the pEC50 with Poliovirus 1 was below 5.00; in the experiment on Poliovirus 2 it was 5.03; in the experiment on Poliovirus 3 it was 5.04.

Take `Cc1ccc(C(=O)c2cccc(CSc3ccc(C4=NCCO4)cc3)c2)s1`: the pEC50 with Poliovirus 1, in the experiment on Poliovirus 2 and in the experiment on Poliovirus 3 was below 5.00 in each case.

With `C#CC[C@@H](C(=O)N[C@H](/C=C/C(=O)OCC)C[C@@H]1CCNC1=O)n1cccc(NC(=O)c2cc(C)on2)c1=O` [IMOCITRELVIR], the pEC50 was 6.76 in the experiment with Poliovirus 1, 6.52 with Poliovirus 2 and 6.86 in the experiment on Poliovirus 3.

`COc1ccc(OCc2ccc(COc3c(Cl)cccc3Cl)cc2)c(Cl)c1`: the pEC50 was 7.77 in the experiment on Poliovirus 1, 7.80 in the experiment with Poliovirus 2 and 7.70 with Poliovirus 3.

On to `Cc1ccc(C(=O)CCCCOc2ccc(C3=N[C@H](C)CO3)cc2)s1`, for which the results for the pEC50 in the experiment on Poliovirus 1, with Poliovirus 2 and in the experiment on Poliovirus 3 were below 4.00, 6.38 and 5.88, respectively.

For `Cc1ccc(C(=O)CCCC[S+]([O-])c2ccc(C3=NCCO3)cc2)s1` (racemic), the pEC50 in the experiment on Poliovirus 1, in the experiment on Poliovirus 2 and in the experiment on Poliovirus 3 was below 5.00 in each case.

As for `Cc1ccc(C(=O)CCCCSc2ccc(C3=N[C@H](C)CO3)cc2)s1`, the pEC50 in the experiment with Poliovirus 1 is 6.77; in the experiment on Poliovirus 2, 6.52; with Poliovirus 3 it was 6.28.
